According to ChEMBL document CHEMBL1123149, “Synthesis and antineoplastic evaluations of 5,8-bis[(aminoalkyl)amino]-1-azaanthracene-9,10-diones” (1985):
Values after ≈ are worked out from the molar mass of the structure shown. Active and inactive are the calls of the source. The calls are words filed in the database; no cut-off is given here.

Assays:
L1210 = test: In vitro growth inhibitory effect against L1210 murine leukemia cells was determined; assay type: functional; settings: Mus musculus, read-out: ID50 (the source's name)
In short: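 L1210 cells, 10^5 cells/tube in 4 mL, exposed continuously 96 h to drug added in Me2SO (≤40 μL per culture) at final 0.01, 0.1 and 10 μg/mL, triplicate.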

Mus musculus [1] = test: Activity against L1210 leukemia cells was studied in mice at 15 mg/kg and determined as MST(treated)/MST(control) x100; assay type: functional
Mus musculus [2] = test: Activity against L1210 leukemia cells was studied in mice at 30 mg/kg and determined as MST(treated)/MST(control) x100; assay type: functional
Mus musculus [3] = test: Activity against L1210 leukemia cells was studied in mice at 100 mg/kg and determined as MST(treated)/MST(control) x100; Inactive; assay type: functional, organism-based; design: dose 100 mg/kg
Mus musculus [4] = test: Activity against L1210 leukemia cells was studied in mice at 100 mg/kg and determined as MST(treated)/MST(control) x100; Toxic; assay type: functional, organism-based; design: dose 100 mg/kg
Mus musculus [5] = test: Activity against L1210 leukemia cells was studied in mice at 25 mg/kg and determined as MST(treated)/MST(control) x100; assay type: functional
Mus musculus [6] = test: Activity against L1210 leukemia cells was studied in mice at 50 mg/kg and determined as MST(treated)/MST(control) x100; assay type: functional

IC50 (L1210)	SMILES	further results
0.18 µg/mL (≈ 0.746 µM)	O=C1c2cccnc2C(=O)c2c(O)ccc(O)c21	T/C (Mus musculus [3]): inactive
2.4 µg/mL (≈ 5.48 µM)	CCN(CC)CCNc1ccc(NCCN(CC)CC)c2c1C(=O)c1cccnc1C2=O	T/C (Mus musculus [4]): Toxic
0.3 µg/mL (≈ 0.687 µM)	CCN(CC)CCNc1ccc(NCCN(CC)CC)c2c1C(=O)c1ccccc1C2=O	–
> 10 µg/mL	CC(=O)NCCNc1ccc(NCCNC(C)=O)c2c1C(=O)c1cccnc1C2=O	–
1.7 µg/mL (≈ 4.15 µM)	CN(C)CCCNc1ccc(NCCCN(C)C)c2c1C(=O)c1cccnc1C2=O	–

SMILES	IC50 (L1210)	further results
CN(C)CCNc1ccc(NCCN(C)C)c2c1C(=O)c1ccccc1C2=O	0.08 µg/mL (≈ 0.21 µM)	T/C (Mus musculus [1]): 117%; T/C (Mus musculus [2]): 150%
CN(C)CCNc1ccc(NCCN(C)C)c2c1C(=O)c1cccnc1C2=O	0.16 µg/mL (≈ 0.419 µM)	T/C (Mus musculus [5]): 120%; T/C (Mus musculus [6]): 130%
